Source: paper PMC6407616 (Molecular cell, 2018)

What was measured:
[1] = molecular target: H3Kc9me3 601 dinucleosome with 20 bp DNA linker (Xenopus laevis); assay: negative stain electron microscopy
[2] = molecular target: T1, ZMET2 (Zea mays, UniProt Q9AXT8); assay: DNA methyltransferase assay on unmethylated or hemimethylated 38 bp duplexed DNA; type: biochemical; conditions: 300 nM 38 bp duplex; single-turnover, saturating ZMET2; no peptide; n=2
T1 sequence (Q9AXT8 1-912): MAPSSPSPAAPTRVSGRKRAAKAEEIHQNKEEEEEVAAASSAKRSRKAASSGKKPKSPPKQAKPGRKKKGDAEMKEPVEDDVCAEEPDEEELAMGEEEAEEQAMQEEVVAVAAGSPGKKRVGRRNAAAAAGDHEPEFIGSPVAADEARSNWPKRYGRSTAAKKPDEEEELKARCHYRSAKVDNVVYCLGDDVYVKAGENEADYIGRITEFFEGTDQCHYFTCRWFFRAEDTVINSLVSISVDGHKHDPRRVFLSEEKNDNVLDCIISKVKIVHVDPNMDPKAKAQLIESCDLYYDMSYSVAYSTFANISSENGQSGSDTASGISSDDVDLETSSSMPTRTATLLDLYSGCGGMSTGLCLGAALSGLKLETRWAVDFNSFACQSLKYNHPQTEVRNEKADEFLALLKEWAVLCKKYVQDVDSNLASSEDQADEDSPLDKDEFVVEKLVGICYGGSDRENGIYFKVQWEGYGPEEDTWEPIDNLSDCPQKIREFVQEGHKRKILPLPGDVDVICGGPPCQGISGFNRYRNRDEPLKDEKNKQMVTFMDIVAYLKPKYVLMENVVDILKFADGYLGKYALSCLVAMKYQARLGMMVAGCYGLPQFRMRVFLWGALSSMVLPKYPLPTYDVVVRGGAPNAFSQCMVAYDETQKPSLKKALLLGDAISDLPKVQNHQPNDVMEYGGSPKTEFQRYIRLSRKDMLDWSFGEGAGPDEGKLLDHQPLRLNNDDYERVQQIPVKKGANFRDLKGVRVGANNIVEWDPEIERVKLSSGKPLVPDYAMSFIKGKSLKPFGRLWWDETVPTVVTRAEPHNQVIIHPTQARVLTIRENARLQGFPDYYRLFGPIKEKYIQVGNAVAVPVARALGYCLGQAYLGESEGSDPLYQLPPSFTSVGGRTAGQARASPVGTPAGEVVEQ

[3] = molecular target: ZMET2 (Zea mays, UniProt Q9AXT8 1-912); assay: fluorescence polarization
[4] = Size-exclusion chromatography coupled to multi angle light scattering; type: physicochemical; conditions: 20 mM Tris-HCl pH 8.0, 150 mM NaCl, 1 mM DTT; Figure S1E
Summary of the method: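 Recombinant ZMET2 was expressed with 0.2 mM IPTG at 20°C for 16–18 h, then purified by imidazole elution, TEV cleavage, Q anion exchange and Superdex 200 gel filtration. Samples were filtered and injected onto an S 050 size-exclusion column equilibrated overnight in MALS buffer. Molar mass was read by inline multi-angle light scattering with refractive index detection.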

[5] = FP binding of ZMET2 mutants to H3K9me2 tail peptides; conditions: in words; fluorescence polarization; n=2
[6] = system: H3Kc9me3 mononucleosomes; assay: FP binding of ZMET2 mutants to H3Kc9me3 mononucleosomes; parameters: species or system Xenopus laevis
[7] = system: naked 157 bp DNA; type: biochemical; conditions: in words, H3K9me0/2 peptides in trans, Figure S4E

full-length recombinant ZMET2 (wild type) (from UniProt Q9AXT8 1-912) (enzyme)
stoichiometry N (ZMET2 per dinucleosome) [1]: 1

unmethylated: AACGCAGCATGCGCTGCTAGC GCAGCTAGCGCTGCATG (DNA AACGCAGCATGCGCTGCTAGCGCAGCTAGCGCTGCATG; DNA, backbone not given here)
rate constant, 38 bp duplexed DNA without peptide [2]: 5.3E-5 (±1.1E-5) min^−1

B1: 38 bp unmethylated duplex (dsDNA)
DNA 1: AACGCAGCATGCGCTGCTAGCGCAGCTAGCGCTGCATG
DNA 2: CATGCAGCGCTAGCTGCGCTAGCAGCGCATGCTGCGTT
binding signal [3]: 32 fold tighter than without H3K9me2

B2: 38 bp hemimethylated duplex (dsDNA)
DNA 1: AACGCAGCATGCGCTGCTAGCGCAGCTAGCGCTGCATG
DNA 2: CATGCAGCGCTAGCTGCGCTAGCAGCGCATGCTGCGTT
modifications: 5mC at positions 5, 14, 23 and 32 of strand 1; complement unmethylated
binding signal [3]: 36 fold tighter than without H3K9me2

B3: ZMET2: full-length recombinant maintenance DNA methyltransferase from Zea mays (protein)
chain: MAPSSPSPAAPTRVSGRKRAAKAEEIHQNKEEEEEVAAASSAKRSRKAASSGKKPKSPPKQAKPGRKKKGDAEMKEPVEDDVCAEEPDEEELAMGEEEAEEQAMQEEVVAVAAGSPGKKRVGRRNAAAAAGDHEPEFIGSPVAADEARSNWPKRYGRSTAAKKPDEEEELKARCHYRSAKVDNVVYCLGDDVYVKAGENEADYIGRITEFFEGTDQCHYFTCRWFFRAEDTVINSLVSISVDGHKHDPRRVFLSEEKNDNVLDCIISKVKIVHVDPNMDPKAKAQLIESCDLYYDMSYSVAYSTFANISSENGQSGSDTASGISSDDVDLETSSSMPTRTATLLDLYSGCGGMSTGLCLGAALSGLKLETRWAVDFNSFACQSLKYNHPQTEVRNEKADEFLALLKEWAVLCKKYVQDVDSNLASSEDQADEDSPLDKDEFVVEKLVGICYGGSDRENGIYFKVQWEGYGPEEDTWEPIDNLSDCPQKIREFVQEGHKRKILPLPGDVDVICGGPPCQGISGFNRYRNRDEPLKDEKNKQMVTFMDIVAYLKPKYVLMENVVDILKFADGYLGKYALSCLVAMKYQARLGMMVAGCYGLPQFRMRVFLWGALSSMVLPKYPLPTYDVVVRGGAPNAFSQCMVAYDETQKPSLKKALLLGDAISDLPKVQNHQPNDVMEYGGSPKTEFQRYIRLSRKDMLDWSFGEGAGPDEGKLLDHQPLRLNNDDYERVQQIPVKKGANFRDLKGVRVGANNIVEWDPEIERVKLSSGKPLVPDYAMSFIKGKSLKPFGRLWWDETVPTVVTRAEPHNQVIIHPTQARVLTIRENARLQGFPDYYRLFGPIKEKYIQVGNAVAVPVARALGYCLGQAYLGESEGSDPLYQLPPSFTSVGGRTAGQARASPVGTPAGEVVEQ
modifications: left off: 6xHis, N-terminal, cleaved | SUMO, N-terminal, state not stated
oligomeric state by molar mass measurement [4]: monomer

B4: BAHx: ZMET2 mutated in the aromatic cage of the BAH domain (W224L) (protein)
chain: MAPSSPSPAAPTRVSGRKRAAKAEEIHQNKEEEEEVAAASSAKRSRKAASSGKKPKSPPKQAKPGRKKKGDAEMKEPVEDDVCAEEPDEEELAMGEEEAEEQAMQEEVVAVAAGSPGKKRVGRRNAAAAAGDHEPEFIGSPVAADEARSNWPKRYGRSTAAKKPDEEEELKARCHYRSAKVDNVVYCLGDDVYVKAGENEADYIGRITEFFEGTDQCHYFTCRLFFRAEDTVINSLVSISVDGHKHDPRRVFLSEEKNDNVLDCIISKVKIVHVDPNMDPKAKAQLIESCDLYYDMSYSVAYSTFANISSENGQSGSDTASGISSDDVDLETSSSMPTRTATLLDLYSGCGGMSTGLCLGAALSGLKLETRWAVDFNSFACQSLKYNHPQTEVRNEKADEFLALLKEWAVLCKKYVQDVDSNLASSEDQADEDSPLDKDEFVVEKLVGICYGGSDRENGIYFKVQWEGYGPEEDTWEPIDNLSDCPQKIREFVQEGHKRKILPLPGDVDVICGGPPCQGISGFNRYRNRDEPLKDEKNKQMVTFMDIVAYLKPKYVLMENVVDILKFADGYLGKYALSCLVAMKYQARLGMMVAGCYGLPQFRMRVFLWGALSSMVLPKYPLPTYDVVVRGGAPNAFSQCMVAYDETQKPSLKKALLLGDAISDLPKVQNHQPNDVMEYGGSPKTEFQRYIRLSRKDMLDWSFGEGAGPDEGKLLDHQPLRLNNDDYERVQQIPVKKGANFRDLKGVRVGANNIVEWDPEIERVKLSSGKPLVPDYAMSFIKGKSLKPFGRLWWDETVPTVVTRAEPHNQVIIHPTQARVLTIRENARLQGFPDYYRLFGPIKEKYIQVGNAVAVPVARALGYCLGQAYLGESEGSDPLYQLPPSFTSVGGRTAGQARASPVGTPAGEVVEQ
modifications: left off: 6xHis, N-terminal, cleaved | SUMO, N-terminal, state not stated
binding to H3K9me2 peptides relative to wild type ZMET2 [5]: did not show a defect, showing instead modestly tighter binding | affinity for H3Kc9me3 nucleosomes relative to wild type ZMET2 ([6]; in words, n=4): modestly tighter affinity for H3Kc9me3 nucleosomes

B5: CDx: ZMET2 mutated in the aromatic cage of the CD (F441A) (protein)
chain: MAPSSPSPAAPTRVSGRKRAAKAEEIHQNKEEEEEVAAASSAKRSRKAASSGKKPKSPPKQAKPGRKKKGDAEMKEPVEDDVCAEEPDEEELAMGEEEAEEQAMQEEVVAVAAGSPGKKRVGRRNAAAAAGDHEPEFIGSPVAADEARSNWPKRYGRSTAAKKPDEEEELKARCHYRSAKVDNVVYCLGDDVYVKAGENEADYIGRITEFFEGTDQCHYFTCRWFFRAEDTVINSLVSISVDGHKHDPRRVFLSEEKNDNVLDCIISKVKIVHVDPNMDPKAKAQLIESCDLYYDMSYSVAYSTFANISSENGQSGSDTASGISSDDVDLETSSSMPTRTATLLDLYSGCGGMSTGLCLGAALSGLKLETRWAVDFNSFACQSLKYNHPQTEVRNEKADEFLALLKEWAVLCKKYVQDVDSNLASSEDQADEDSPLDKDEAVVEKLVGICYGGSDRENGIYFKVQWEGYGPEEDTWEPIDNLSDCPQKIREFVQEGHKRKILPLPGDVDVICGGPPCQGISGFNRYRNRDEPLKDEKNKQMVTFMDIVAYLKPKYVLMENVVDILKFADGYLGKYALSCLVAMKYQARLGMMVAGCYGLPQFRMRVFLWGALSSMVLPKYPLPTYDVVVRGGAPNAFSQCMVAYDETQKPSLKKALLLGDAISDLPKVQNHQPNDVMEYGGSPKTEFQRYIRLSRKDMLDWSFGEGAGPDEGKLLDHQPLRLNNDDYERVQQIPVKKGANFRDLKGVRVGANNIVEWDPEIERVKLSSGKPLVPDYAMSFIKGKSLKPFGRLWWDETVPTVVTRAEPHNQVIIHPTQARVLTIRENARLQGFPDYYRLFGPIKEKYIQVGNAVAVPVARALGYCLGQAYLGESEGSDPLYQLPPSFTSVGGRTAGQARASPVGTPAGEVVEQ
modifications: left off: 6xHis, N-terminal, cleaved | SUMO, N-terminal, state not stated
rate constant relative to wild type ZMET2, naked DNA [7]: comparable to wild type ZMET2 | binding to H3K9me2 peptides relative to wild type ZMET2 [5]: significantly decreased compared to wild type ZMET2 | fold decrease in affinity for H3Kc9me3 nucleosomes vs wild type ZMET2 ([6]; fluorescence polarization, n=2): 4 fold
